Test results taken from paper PMC4449380 (Advances in Therapy, 2015).
Like-named read-outs stand apart in the source and are kept apart here.

Columns and labels:
[1] = cited from earlier work
[2] = ref Taisho Pharmaceutical Co., Ltd., data on file; cited from earlier work
P-glycoprotein = conditions: in vitro; ref Taisho Pharmaceutical Co., Ltd., data on file; cited from earlier work
CYP2C9 = conditions: in vitro; ref Taisho Pharmaceutical Co., Ltd., data on file; cited from earlier work
Safety assessments = type: in vivo, healthy Japanese males
Summary of the method: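 Safety was monitored across six single-site studies of 12 healthy males aged 20–39 years, hospitalized during dosing. Adverse events were recorded by nature and frequency, including changes in laboratory values, vital signs and 12-lead ECG. Investigators judged hypoglycemia from symptoms or blood glucose.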

[3] = 24-h cumulative urinary glucose excretion; type: in vivo, healthy Japanese males; conditions: luseogliflozin in combination with an OAD
Summary of the method: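 Healthy males, 12 per study. Pooled urine was collected for 24 h pre-dose and 0–24 h post-dose, and urine glucose was measured. Glimepiride arm: randomized three-way crossover of single doses (luseogliflozin 5 mg, glimepiride 1 mg, or both) before breakfast, with ≥7-day washout. Metformin arm: same design with 250 mg under fasting. Voglibose arm: add-on design, urine collected Days 1, 7 and 8.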

OATP1B1 = conditions: in vitro; ref Taisho Pharmaceutical Co., Ltd., data on file; cited from earlier work
[4] = type: in vivo, healthy Japanese males
Summary of the method: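 Open-label add-on study in 12 males: luseogliflozin 5 mg Day 1, pioglitazone 30 mg Days 2–7, both Day 8, dosed before breakfast. Blood was drawn pre-dose and 0.25–24 h on Days 1, 7 and 8. LC–MS/MS measured luseogliflozin (0.05–100 ng/mL) and pioglitazone with M-III/M-IV (10–2000 ng/mL). […] GMR with 90% CI was by ANOVA with treatment fixed and subject random.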

CYP2D6 = conditions: in vitro; ref Taisho Pharmaceutical Co., Ltd., data on file; cited from earlier work
OAT3 = conditions: in vitro; ref Taisho Pharmaceutical Co., Ltd., data on file; cited from earlier work
CYP2B6 = conditions: in vitro; ref Taisho Pharmaceutical Co., Ltd., data on file; cited from earlier work
CYP3A4 = conditions: in vitro; ref Taisho Pharmaceutical Co., Ltd., data on file; cited from earlier work
CYP2E1 = conditions: in vitro; ref Taisho Pharmaceutical Co., Ltd., data on file; cited from earlier work
CYP2A6 = conditions: in vitro; ref Taisho Pharmaceutical Co., Ltd., data on file; cited from earlier work
CYP1A2 = conditions: in vitro; ref Taisho Pharmaceutical Co., Ltd., data on file; cited from earlier work
[5] = test system: organic cation transporter 2; conditions: in vitro; ref Taisho Pharmaceutical Co., Ltd., data on file; cited from earlier work
[6] = test system: breast cancer resistance protein; conditions: in vitro; ref Taisho Pharmaceutical Co., Ltd., data on file; cited from earlier work
CYP2C8 = conditions: in vitro; ref Taisho Pharmaceutical Co., Ltd., data on file; cited from earlier work
[7] = type: in vivo, healthy Japanese males; conditions: co-administered with miglitol
Summary of the method: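 Randomized open-label crossover in 12 males using six sequences with ≥7-day washout. Single oral doses of luseogliflozin 5 mg, miglitol 50 mg, or both were given before breakfast while hospitalized. Venous blood was drawn pre-dose and 0.25–24 h post-dose. Plasma luseogliflozin was measured by LC–MS/MS (0.05–100 ng/mL). Cmax was derived non-compartmentally. GMR with 90% CI, combination vs alone, used ANOVA with treatment, sequence and timing fixed and subject random.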

OAT1 = conditions: in vitro; ref Taisho Pharmaceutical Co., Ltd., data on file; cited from earlier work

For `CCOc1ccc(Cc2cc([C@@H]3S[C@H](CO)[C@@H](O)[C@H](O)[C@H]3O)c(OC)cc2C)cc1` [Luseogliflozin, (1S)-1,5-Anhydro-1-[5-(4-ethoxybenzyl)-2-methoxy-4-methylphenyl]-1-thio-D-glucitol], the incidence of hypoglycemia ([1]; in combination with a sulfonylurea, over 52 weeks) is listed as 10.7%, the “hemoglobin A1c and fasting plasma glucose” value ([1]; in combination with other classes of OADs for 52 weeks) is listed as “significantly reduced” and the “rate of adverse drug reactions” value ([1]; in combination with other classes of OADs, 52 weeks) is listed as 12.4–25.4%. The incidence of hypoglycemia ([1]; in combination with other classes of OADs) was 0.9–3.4%, the “enzymes involved in the metabolism” value [2] was “cytochrome P450 (CYP) isoforms 3A4/5, 4A11, 4F2, and 4F3B, and UDP-glucuronosyltransferase 1A1” and the IC50 (P-glycoprotein) was greater than 100 µM. The IC50 (CYP2C9) was greater than 100 µM, the “serious adverse events or adverse events requiring treatment discontinuation” value (Safety assessments; all six studies, luseogliflozin alone or with OADs) was “no serious adverse events” and the “changes in laboratory tests, vital signs, or electrocardiography” value (Safety assessments; all studies) was “no clinically relevant changes”. The hypoglycemia (Safety assessments; any of the studies) was “no episodes of hypoglycemia”, the adverse events (Safety assessments; luseogliflozin administered alone or in combination with the other OADs) was “no adverse events” and the adverse events (Safety assessments; luseogliflozin in combination with glimepiride, mild in severity) was “One adverse event (white blood cell urine positive) occurred in one subject”. For the same compound, the adverse events (Safety assessments; luseogliflozin in combination with metformin (nausea; nausea and headache), mild in severity) was “three events occurred in two subjects”, the “UGE compared with luseogliflozin alone” value [3] was “slightly reduced” and the IC50 (OATP1B1) was greater than 100 µM. For the same compound, the “change in C max of luseogliflozin” value ([4]; co-administered with pioglitazone) was “about 15%”, the IC50 (CYP2D6) was greater than 100 µM and the IC50 (OAT3) was greater than 100 µM. The IC50 (CYP2B6) was greater than 100 µM, the IC50 (CYP3A4) was greater than 100 µM and the IC50 (CYP2E1) was greater than 100 µM. For the same compound, the IC50 (CYP2A6) was greater than 100 µM, the IC50 (CYP1A2) was greater than 100 µM and the IC50 [5] was greater than 100 µM. The IC50 [6] was greater than 100 µM, the IC50 (CYP2C8) was greater than 100 µM and the “change in C max of luseogliflozin” value [7] was “about 15%”. The IC50 (OAT1) was greater than 100 µM.
In the case of `CCc1ccc(CCOc2ccc(CC3SC(=O)NC3=O)cc2)nc1` (racemic) [Pioglitazone, (±)-5(-)[p(-)[2-(5-ethyl-2-pyridyl)ethoxy]benzyl]-2,4-thiazolidinedione, reference compound], the “decrease in C max and AUC0–24h of pioglitazone” value ([4]; co-administration with luseogliflozin) is reported as “about 10%”.
